# Measured values: ChEMBL document CHEMBL2169760 (J Med Chem, 2012)
# pKi: −log10 of the molar value. Active and inactive are the calls of the source. No cut-off for these calls is given here.
# Experiments:
# Adenosine receptor A2a [1] = molecular target: T1, Adenosine receptor A2a (Homo sapiens, UniProt P29274); assay: Displacement of [3H]CGS21680 from human A2a adenosine receptor expressed in HEK293 cells at 10 uM after 60 min by Perkin Elmer Liquid Scintillation Analyzer; type: cell-based
# [2] = molecular target: T2, Adenosine receptor A1 (Homo sapiens) (UniProt P30542); assay: Activity at human A1 adenosine receptor expressed in CHO cells assessed as inhibition of forskolin-stimulated cAMP production at 10 uM after 30 min; type: functional, cell-based
# T2 sequence (whole entry): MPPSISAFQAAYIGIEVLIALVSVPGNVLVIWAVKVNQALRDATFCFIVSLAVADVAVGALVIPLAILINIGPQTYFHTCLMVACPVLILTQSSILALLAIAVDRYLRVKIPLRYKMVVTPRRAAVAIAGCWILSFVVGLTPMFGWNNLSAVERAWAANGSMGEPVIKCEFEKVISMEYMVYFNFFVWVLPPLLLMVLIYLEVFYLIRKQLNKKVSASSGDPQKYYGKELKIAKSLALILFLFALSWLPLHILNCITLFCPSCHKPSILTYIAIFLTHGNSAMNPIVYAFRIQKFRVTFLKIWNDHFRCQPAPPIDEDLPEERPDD
# Adenosine receptor A3 = molecular target: T3, Adenosine receptor A3 (Homo sapiens, UniProt P0DMS8); assay: Displacement of [125I]I-AB-MECA from human A3 adenosine receptor expressed in CHO cells after 60 min Packard Cobra 2 gamma-counter; type: cell-based
# T3 sequence (P0DMS8 whole entry): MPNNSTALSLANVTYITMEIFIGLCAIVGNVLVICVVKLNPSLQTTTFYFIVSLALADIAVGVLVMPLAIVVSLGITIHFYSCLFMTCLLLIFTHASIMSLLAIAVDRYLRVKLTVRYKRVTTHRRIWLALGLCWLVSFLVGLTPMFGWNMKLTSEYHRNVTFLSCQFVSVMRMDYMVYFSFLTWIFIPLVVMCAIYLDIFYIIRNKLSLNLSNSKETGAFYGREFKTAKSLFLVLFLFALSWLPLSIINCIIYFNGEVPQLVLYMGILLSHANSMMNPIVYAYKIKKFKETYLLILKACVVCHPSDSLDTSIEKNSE
# Adenosine receptor A1 = molecular target: T4, Adenosine receptor A1 (Homo sapiens, UniProt P30542); assay: Displacement of [3H]R-PIA from human A1 adenosine receptor expressed in CHO cells after 60 min by Perkin Elmer Liquid Scintillation Analyzer; type: cell-based
# T4 sequence (P30542 whole entry): T2 sequence (whole entry)
# Adenosine receptor A2a [3] = molecular target: T1, Adenosine receptor A2a; assay: Displacement of [3H]CGS21680 from human A2a adenosine receptor expressed in HEK293 cells after 60 min by Perkin Elmer Liquid Scintillation Analyzer; type: cell-based
# [4] = molecular target: T2, Adenosine receptor A1 (Homo sapiens); assay: Displacement of [3H]R-PIA from human A1 adenosine receptor expressed in CHO cells at 10 uM after 60 min by Perkin Elmer Liquid Scintillation Analyzer; type: cell-based
# Mus musculus [5] = assay: Anticonvulsant activity in CF-1 albino mouse assessed as protection against maximal electroshock-induced seizures at 3 mg/kg, ip by MES test; type: functional, organism-based; set-up: dose 3 mg/kg
# Summary of the method: (§1)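 Dosed i.p. at 0.01 ml/g from a DMSO stock diluted to 10% DMSO (v/v) final. Single doses tested in traditional MES or s.c. metrazol seizure tests at the time of peak effect. Scored qualitatively as number of animals protected from convulsions (groups of 4–8).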
# Mus musculus [6] = assay: Anticonvulsant activity in CF-1 albino mouse assessed as protection against subcutaneous metrazol-induced seizures at 1 mg/kg, ip; type: functional, organism-based; set-up: dose 1 mg/kg; summary of the method: as §1
# Mus musculus [7] = assay: Anticonvulsant activity in ip dosed CF-1 albino mouse administered as single dose after 1 hr by corneal kindled mouse test; type: functional, organism-based
# Summary of the method: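 Mice corneally kindled twice daily (3 mA, 3 s, about 12 days, tetracaine/saline drop before each stimulation) and re-stimulated the day before testing. Single i.p. dose given (n = 4 or 8), then challenged with 3 mA for 3 s at 1 h post-injection. EC50 (±SE) determined.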
# Mus musculus [8] = assay: Anticonvulsant activity in CF-1 albino mouse assessed as protection against maximal electroshock-induced seizures at 2 mg/kg, ip by MES test; type: functional, organism-based; set-up: dose 2 mg/kg; summary of the method: as §1
# Mus musculus [9] = assay: Toxicity in ip dosed CF-1 albino mouse assessed as behavioral changes by rotarod test; type: organism-based; conditions: in vivo
# Mus musculus [10] = assay: Anticonvulsant activity in CF-1 albino mouse assessed as protection against subcutaneous metrazol-induced seizures at 3 mg/kg, ip; type: functional, organism-based; set-up: dose 3 mg/kg; summary of the method: as §1
# Mus musculus [11] = assay: Anticonvulsant activity in ip dosed CF-1 albino mouse assessed as protection against 6 Hz psychomotor seizure after 1 hr by minimal clonic seizure test; type: functional; conditions: CF-1, ip
# Summary of the method: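 Corneal 6 Hz stimulation (32 mA, 3 s, CC97) applied 1 h post-dose (time of peak effect). Absence of minimal clonic/automatistic behavior counted as protection.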
# Mus musculus [12] = assay: Anticonvulsant activity in CF-1 albino mouse assessed as protection against maximal electroshock-induced seizures at 1 mg/kg, ip by MES test; type: functional, organism-based; set-up: dose 1 mg/kg; summary of the method: as §1
# Homo sapiens = organism: Homo sapiens; assay: Selectivity ratio of Ki for human A2a adenosine receptor to Ki for human A1 adenosine receptor
# [13] = molecular target: Adenosine receptors; A1 & A3 (Homo sapiens) (UniProt P30542+P0DMS8); assay: Selectivity ratio of Ki for human A3 adenosine receptor to Ki for human A1 adenosine receptor
# Mus musculus [14] = assay: Toxicity in ip dosed CF-1 albino mouse assessed as behavioral changes after 4 hrs by rotarod test; type: organism-based; conditions: in vivo
# T1 sequence (P29274 whole entry): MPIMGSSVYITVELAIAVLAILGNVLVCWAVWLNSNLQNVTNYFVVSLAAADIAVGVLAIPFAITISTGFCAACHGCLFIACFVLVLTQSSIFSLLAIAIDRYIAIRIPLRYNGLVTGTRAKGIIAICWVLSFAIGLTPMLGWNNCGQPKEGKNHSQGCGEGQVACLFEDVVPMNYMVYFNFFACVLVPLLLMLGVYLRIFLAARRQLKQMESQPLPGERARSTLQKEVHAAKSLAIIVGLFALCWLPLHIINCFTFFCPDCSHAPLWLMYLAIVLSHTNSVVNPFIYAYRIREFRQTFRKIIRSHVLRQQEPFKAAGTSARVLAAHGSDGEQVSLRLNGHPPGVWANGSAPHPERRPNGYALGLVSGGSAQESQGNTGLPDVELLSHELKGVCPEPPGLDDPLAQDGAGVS
structure (smiles),measurement,setting,value
O[C@@H]1[C@H](O)[C@@H]2C[C@@H]2[C@H]1n1cnc2c(NCC(C3CC3)C3CC3)nc(Cl)nc21,inhibition,Adenosine receptor A2a [1],45%
same,inhibition,[2],-9%
O[C@@H]1[C@H](O)[C@@H]2C[C@@H]2[C@H]1n1cnc2c(N[C@@H](c3ccccc3)C3CC3)nc(Cl)nc21,inhibition,Adenosine receptor A2a [1],46%
same,pKi,Adenosine receptor A3,6.10
same,inhibition,[2],-7.4%
same,pKi,Adenosine receptor A1,5.52
O[C@@H]1[C@H](O)[C@@H]2C[C@@H]2[C@H]1n1cnc2c(NC(C3CC3)C3CC3)nc(I)nc21,pKi,Adenosine receptor A2a [3],5.65
same,pKi,Adenosine receptor A3,6.74
same,pKi,Adenosine receptor A1,6.31
OC[C@H]1O[C@@H](n2cnc3c(NC4CCCC4)ncnc32)[C@H](O)[C@@H]1O,inhibition,[2],100%
O[C@@H]1[C@H](O)[C@@H]2C[C@@H]2[C@H]1n1cnc2c(NC(C3CCCC3)C3CCCC3)nc(Cl)nc21,inhibition,[4],34%
O[C@@H]1[C@H](O)[C@@H]2C[C@@H]2[C@H]1n1cnc2c(N[C@@H](C3CCC3)C3CC3)nc(Cl)nc21,pKi,Adenosine receptor A2a [3],5.26
same,pKi,Adenosine receptor A3,5.53
same,inhibition,[2],33.4%
same,pKi,Adenosine receptor A1,6.57
O[C@@H]1[C@H](O)[C@@H]2C[C@@H]2[C@H]1n1cnc2c(NC(C3CC3)C3CC3)nc(Cl)nc21,Activity,Mus musculus [5],inactive
same,Activity,Mus musculus [6],inactive
same,EC50,Mus musculus [7],1.79 mg/kg
same,Activity,Mus musculus [8],inactive
same,TD50,Mus musculus [9],> 30 mg/kg
same,Activity,Mus musculus [10],inactive
same,ED50,Mus musculus [11],2.74 mg/kg
same,Activity,Mus musculus [12],inactive
O[C@@H]1[C@H](O)[C@@H]2C[C@@H]2[C@H]1n1cnc2c(N[C@H](CC3CC3)C3CC3)nc(Cl)nc21,inhibition,[2],18.4%
O[C@@H]1[C@H](O)[C@@H]2C[C@@H]2[C@H]1n1cnc2c(N[C@H](C3CCC3)C3CC3)nc(Cl)nc21,Ratio Ki,Homo sapiens,53
same,pKi,Adenosine receptor A2a [3],5.19
same,pKi,Adenosine receptor A3,5.55
same,inhibition,[2],18.1%
same,Ratio Ki,[13],23
same,pKi,Adenosine receptor A1,6.92
O[C@@H]1[C@H](O)[C@@H]2C[C@@H]2[C@H]1n1cnc2c(NC(C3CC3)C3CC3)ncnc21,inhibition,Adenosine receptor A2a [1],38%
same,pKi,Adenosine receptor A3,7.77
same,pKi,Adenosine receptor A1,7.25
CC(C)[C@H](Nc1nc(Cl)nc2c1ncn2[C@H]1[C@H](O)[C@H](O)[C@@H]2C[C@@H]21)C1CC1,inhibition,[2],20.8%
O=C(O)c1cnn(-c2nc(NC(C3CC3)C3CC3)c3ncn([C@H]4[C@H](O)[C@H](O)[C@@H]5C[C@@H]54)c3n2)c1,inhibition,Adenosine receptor A2a [1],17%
same,pKi,Adenosine receptor A3,6.19
same,pKi,Adenosine receptor A1,5.97
NNc1nc(NC(C2CC2)C2CC2)c2ncn([C@H]3[C@H](O)[C@H](O)[C@@H]4C[C@@H]43)c2n1,inhibition,Adenosine receptor A2a [1],43%
same,pKi,Adenosine receptor A3,7.15
same,pKi,Adenosine receptor A1,6.68
CC[C@H](Nc1nc(Cl)nc2c1ncn2[C@H]1[C@H](O)[C@H](O)[C@@H]2C[C@@H]21)C1CC1,inhibition,[2],57.9%
CC[C@@H](Nc1nc(Cl)nc2c1ncn2[C@H]1[C@H](O)[C@H](O)[C@@H]2C[C@@H]21)C1CC1,inhibition,[2],37.3%
CC(C)[C@@H](Nc1nc(Cl)nc2c1ncn2[C@H]1[C@H](O)[C@H](O)[C@@H]2C[C@@H]21)C1CC1,inhibition,[2],33.8%
OC[C@H]1O[C@@H](n2cnc3c(NC4CCCC4)nc(Cl)nc32)[C@H](O)[C@@H]1O,Activity,Mus musculus [5],inactive
same,Activity,Mus musculus [6],inactive
same,Activity,Mus musculus [8],inactive
same,Activity,Mus musculus [10],inactive
same,ED50,Mus musculus [11],0.12 mg/kg
same,Activity,Mus musculus [12],inactive
O[C@@H]1[C@H](O)[C@@H]2C[C@@H]2[C@H]1n1cnc2c(N[C@H](c3ccccc3)C3CC3)nc(Cl)nc21,inhibition,Adenosine receptor A2a [1],36%
same,inhibition,[4],50%
same,pKi,Adenosine receptor A3,5.66
same,inhibition,[2],-2.4%
COC(=O)c1cnn(-c2nc(NC(C3CC3)C3CC3)c3ncn([C@H]4[C@H](O)[C@H](O)[C@@H]5C[C@@H]54)c3n2)c1,pKi,Adenosine receptor A2a [3],5.39
same,pKi,Adenosine receptor A3,6.31
same,pKi,Adenosine receptor A1,6.14
O[C@@H]1[C@H](O)[C@@H]2C[C@@H]2[C@H]1n1cnc2c(N[C@@H](CC3CC3)C3CC3)nc(Cl)nc21,inhibition,[2],24%
NCCNC(=O)Cc1ccc(NC(=O)Cc2ccc(Nc3ncnc4c3ncn4[C@@H]3O[C@H](CO)[C@@H](O)[C@H]3O)cc2)cc1,Activity,Mus musculus [5],inactive
same,Activity,Mus musculus [6],inactive
same,pKi,Adenosine receptor A3,7.91
same,inhibition,[2],94%
same,Activity,Mus musculus [8],inactive
same,Activity,Mus musculus [10],inactive
same,TD50,Mus musculus [14],0.14 mg/kg
same,ED50,Mus musculus [11],0.03 mg/kg
same,Activity,Mus musculus [12],inactive
